Data on eleven molecules can be found in ChEMBL document CHEMBL1124931, “Fluoro carbocyclic nucleosides: synthesis and antiviral activity of 2'- and 6'-fluoro carbocyclic pyrimidine nucleosides including carbocyclic 1-(2-deoxy-2-fluoro-beta-D-arabinofuranosyl)-5-methyluracil and carbocyclic 1-(2-deoxy-2-fluoro-beta-D-arabinofuranosyl)-5-iodouracil” (1990).

Assay [1] deals with Vero. As to the kind of experiment: Antiherpes activity was measured in a plaque reduction assay in Vero cells, against HSV-1 strain KOS. Particulars: Chlorocebus sabaeus, read-out: ID50 (the source's name). The assay is classed as functional. The method, boiled down: (§1)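 Confluent Vero monolayers infected with 30–40 PFU of HSV-1 (KOS) or HSV-2 (186). After 1 h adsorption at 37 °C, overlaid with maintenance medium containing 0.75% carboxymethylcellulose plus a range of compound concentrations. Incubated 2 further days at 37 °C, then fixed and stained and plaques counted. ID50 is the concentration giving 50% inhibition of plaque formation.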

The test system of assay [2] is Vero. As to the kind of experiment: Antiherpes activity was measured in a plaque reduction assay in Vero cells, against HSV-2 strain 186. The format is functional. Particulars: Chlorocebus sabaeus, read-out: ID50 (the source's name). The method, boiled down: as §1
Assay [3] concerns Vero. As to the kind of experiment: Cytotoxic effect on Vero cells was determined in mock infected cell monolayers incubated with the compound for 48 hr at 37 degree celsius. The assay is classed as functional, Chlorocebus sabaeus. An outline of the steps:
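Mock-infected confluent Vero monolayers exposed to compound for 48 h at 37 °C. Examined microscopically, with gross changes in cell staining, number or morphology scored. The cytotoxic dose is the level affecting 50% of the monolayer.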

Each structure is given as a SMILES string. Converted amounts (≈) assume the structure as drawn. Bounds are passed on as bounds.

For `O=c1[nH]c(=O)n(C2CC(CO)C(O)C2F)cc1I` (stereo not drawn), the IC50 in assay [1] was 11 µg/mL (≈ 29.7 µM); in assay [2], over 100 µg/mL. In assay [3], this molecule had a Cytotoxicity of over 100 µg/mL.

Take `Nc1ccn([C@@H]2C[C@H](CO)[C@@H](O)[C@@H]2F)c(=O)n1`: the IC50 in assay [1] worked out at 13 µg/mL (≈ 53.4 µM); in assay [2] it was 82 µg/mL (≈ 337 µM). The molecule also displayed a Cytotoxicity in assay [3] of over 100 µg/mL.

`Cc1cn([C@@H]2O[C@H](CO)[C@@H](O)[C@@H]2F)c(=O)[nH]c1=O` [5-METHYL-2'-FLUOROARAURACIL]: the IC50 in assay [1] and in assay [2] was 0.05 µg/mL (≈ 0.192 µM) each time. Also, in assay [3], the Cytotoxicity is over 30 µg/mL.

Take `O=c1[nH]c(=O)n([C@H]2C[C@H](O)[C@@H](CO)[C@H]2F)cc1I`: the IC50 in assay [1] and in assay [2] was over 300 µg/mL in each case. The same molecule yielded a Cytotoxicity in assay [3] of over 300 µg/mL.

For the molecule `Nc1ccn([C@@H]2C[C@H](CO)[C@@H](O)[C@H]2F)c(=O)n1`, the IC50 was 18 µg/mL (≈ 74 µM) in assay [1] and 44 µg/mL (≈ 181 µM) in assay [2]. This molecule also came in with a Cytotoxicity in assay [3] of over 300 µg/mL.

On to `O=c1[nH]c(=O)n([C@H]2C[C@H](O)[C@@H](CO)[C@@H]2F)cc1I`, for which the IC50 in assay [1] and in assay [2] was over 300 µg/mL throughout. This molecule also came in with a Cytotoxicity in assay [3] of over 300 µg/mL.

As for `Cc1cn(C2CC(CO)C(O)C2(F)F)c(=O)[nH]c1=O` (stereo not drawn), the IC50 in assay [1] and in assay [2] was over 100 µg/mL each time. The molecule also showed a Cytotoxicity in assay [3] of over 100 µg/mL.

With `O=c1[nH]c(=O)n([C@H]2C[C@H](O)[C@@H](CO)O2)cc1I` [IDOXURIDINE], the IC50 in assay [1] was found to be 0.1 µg/mL (≈ 0.282 µM); in assay [2], 0.9 µg/mL (≈ 2.54 µM). This molecule displayed a Cytotoxicity in assay [3] of over 30 µg/mL.

For `O=c1[nH]c(=O)n([C@@H]2C[C@H](CO)[C@@H](O)C2)cc1I`, the IC50 came to 0.07 µg/mL (≈ 0.199 µM) in assay [1] and 97 µg/mL (≈ 275 µM) in assay [2]. Besides, in assay [3], the Cytotoxicity was 300 µg/mL.

Regarding `Cc1cn(C2CC(CO)C(O)C2F)c(=O)[nH]c1=O` (stereo not drawn), the IC50 in assay [1] and in assay [2] was over 100 µg/mL in each case. The molecule further gave a Cytotoxicity in assay [3] of over 100 µg/mL.

Take `O=c1ccn(C2CC(O)C(CO)C2F)c(=O)[nH]1` (stereo not drawn): the IC50 in assay [1] and in assay [2] was over 300 µg/mL throughout. Besides, in assay [3], the Cytotoxicity was over 300 µg/mL.
